Measured values reported in ChEMBL document CHEMBL2010802, “Melodinines M-U, cytotoxic alkaloids from Melodinus suaveolens” (J Nat Prod, 2012).

Columns and labels:
Type in all cases: functional, cell-based
SW480 = assay: Cytotoxicity against human SW480 cells after 48 hrs by MTT assay; details: SW480, 48 h
Method in brief: (§1)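 Cells grown in RPMI-1640 or DMEM with 10% FBS, 5% CO2, 37 °C, at 1 × 10^5 cells/mL. Adherent lines (A-549, MCF-7, SMMC-7721, SW480) were left to attach 12 h before dosing; suspension HL-60 was seeded just before dosing. Exposed 48 h to 0.064, 0.32, 1.6, 8 and 40 μM in triplicate, with cisplatin as positive control. MTT viability read-out; IC50 by Reed and Muench method.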

MCF7 = assay: Cytotoxicity against human MCF7 cells after 48 hrs by MTT assay; details: MCF7, 48 h; method in brief: as §1
SMMC-7721 = assay: Cytotoxicity against human SMMC7721 cells after 48 hrs by MTT assay; details: SMMC-7721, 48 h; method in brief: as §1
A549 = assay: Cytotoxicity against human A549 cells after 48 hrs by MTT assay; details: A549, 48 h; method in brief: as §1
HL-60 = assay: Cytotoxicity against human HL60 cells after 48 hrs by MTT assay; details: HL-60, 48 h; method in brief: as §1

SMILES	IC50 (SW480)	IC50 (MCF7)	IC50 (SMMC-7721)	IC50 (A549)	IC50 (HL-60)
CC[C@]12C=CCN3CC[C@]4(C(=C(C(=O)OC)C1)Nc1cc(OC)ccc14)[C@@H]32	2.4 µM	0.2 µM	1.1 µM	1 µM	0.5 µM
CC[C@]12C=CCN3CC[C@]4(C(=C(C(=O)OC)C1)Nc1cc(O)ccc14)[C@@H]32	> 40 µM	> 40 µM	15.5 µM	17.6 µM	6 µM
COC(=O)C1=C2Nc3ccccc3[C@@]23CCN2CC=C[C@@]([C@@H](C)OC(C)=O)(C1)[C@H]23	15 µM	14.2 µM	6 µM	15.5 µM	5.8 µM
COC(=O)C1=C2Nc3cc(OC)ccc3[C@@]23CCN2CC=C[C@@]([C@@H](C)O)(C1)[C@H]23	13.1 µM	21.3 µM	16 µM	19.7 µM	6.3 µM
CC[C@]12C=C[C@@H](CC(C)=O)N3CC[C@]4(C(=C(C(=O)OC)C1)Nc1ccccc14)[C@@H]32	0.5 µM	0.4 µM	0.3 µM	0.6 µM	0.2 µM
CC[C@@]12CC(C(=O)OC)=C3Nc4ccccc4[C@@]34CCN(C[C@@H]3O[C@@H]31)[C@@H]24 [LOCHNERICINE]	> 40 µM	> 40 µM	24.7 µM	> 40 µM	15.5 µM
CC[C@]12C=CCN3CC[C@]4(C(=C(C(=O)OC)C1)Nc1cc(O)c(C)cc14)[C@@H]32 [MELODININE N]	15.1 µM	15 µM	15.5 µM	18.5 µM	3.5 µM
CC[C@]12C=CCN3CC[C@]4(C(=C(C(=O)OC)C1)Nc1cc(O)c(COC)cc14)[C@@H]32 [MELODININE O]	14.9 µM	15.7 µM	15.2 µM	18.2 µM	10 µM
CC[C@]12C=CCN3CC[C@]4(C(=C(C(=O)OC)C1)Nc1ccc(O)cc14)[C@@H]32 [MELODININE P]	> 40 µM	> 40 µM	> 40 µM	> 40 µM	28.1 µM
COC(=O)C1=C2Nc3ccccc3[C@@]23CCN2[C@H](CC(C)=O)C=C[C@@]([C@@H](C)O)(C1)[C@H]23 [MELODININE R]	1.6 µM	1.8 µM	3.3 µM	3.9 µM	0.7 µM
CC[C@@]12CC(C(=O)OC)=C3Nc4ccccc4[C@@]34CCN([C@H](CC(C)=O)[C@@H]3O[C@@H]31)[C@@H]24 [MELODININE S]	13.5 µM	7 µM	11.2 µM	15.2 µM	4.8 µM
CC[C@]12C=CCN3CC[C@]4(C(=C(C(=O)OC)C1)Nc1ccccc14)[C@@H]32 [TABERSONINE]	12.1 µM	9.9 µM	5.6 µM	14.7 µM	4.5 µM
